# Experimental data published in ChEMBL document CHEMBL1149351, “4-Amino-2-alkyl-butyramides as small molecule CCR2 antagonists with favorable pharmacokinetic properties” (Bioorg Med Chem Lett, 2006).
# Assays:
# [1] = target: T1, C-C chemokine receptor type 2 (Homo sapiens, UniProt P41597); experiment: Displacement of [125I]MCP-1 from human CCR2b expressed in CHO cells; assay type: cell-based
# Target sequence in this assay (P41597 whole entry): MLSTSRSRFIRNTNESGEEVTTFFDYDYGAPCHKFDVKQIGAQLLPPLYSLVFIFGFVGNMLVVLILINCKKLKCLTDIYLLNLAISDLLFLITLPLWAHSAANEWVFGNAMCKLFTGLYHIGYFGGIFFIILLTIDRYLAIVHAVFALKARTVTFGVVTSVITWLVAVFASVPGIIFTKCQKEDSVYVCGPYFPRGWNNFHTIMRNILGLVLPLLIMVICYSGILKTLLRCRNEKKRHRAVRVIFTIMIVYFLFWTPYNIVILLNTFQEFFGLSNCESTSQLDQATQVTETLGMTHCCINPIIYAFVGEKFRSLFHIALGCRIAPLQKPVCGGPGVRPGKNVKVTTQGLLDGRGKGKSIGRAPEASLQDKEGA
# [2] = target: T1, C-C chemokine receptor type 2; experiment: Displacement of [125I]MCP-1 from human CCR2b expressed in human monocyte cells; assay type: cell-based
# Outline: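 Human monocytes (5 × 10⁴) incubated with ¹²⁵I-hMCP-1 (20–50 pM; 2200 Ci/mmol) plus varying unlabeled competitor, 60 min at room temperature, in 50 mM HEPES, 5 mM MgCl₂, 1 mM CaCl₂, pH 7.4. Stopped by filtration on PEI-presoaked GF/B filters, washed with 25 mM HEPES pH 7.5/500 mM NaCl, then scintillation counted. Means of at least two separate experiments.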
# Target sequence in this assay (P41597 whole entry): as above
# [3] = target: T1, C-C chemokine receptor type 2; experiment: Inhibition of [125I]MCP-1 binding to human CCR2b expressed in CHO cells at 1 uM; assay type: cell-based
# Target sequence in this assay (P41597 whole entry, looked up): as the sequence (P41597 whole entry) above
# Rattus norvegicus [4] = experiment: Oral bioavailability in Sprague-Dawley rat at 3 mg/kg, po; assay type: ADME, organism-based; conditions: in vivo
# Rattus norvegicus [5] = experiment: AUC in Sprague-Dawley rat at 1 mg/kg, iv; assay type: ADME, organism-based, Plasma; set-up: dose 1 mg/kg, route intravenous; conditions: in vivo
# [6] = Volume of distribution in Sprague-Dawley rat at 1 mg/kg, iv; assay type: ADME, organism-based; set-up: dose 1 mg/kg, route intravenous; conditions: in vivo, read-out: Vdss
# [7] = target: C-C chemokine receptor type 5 (Homo sapiens) (UniProt P51681); experiment: Inhibition of CCR5 at 1 uM
# Sequence of C-C chemokine receptor type 5 (Homo sapiens) (P51681 whole entry, looked up): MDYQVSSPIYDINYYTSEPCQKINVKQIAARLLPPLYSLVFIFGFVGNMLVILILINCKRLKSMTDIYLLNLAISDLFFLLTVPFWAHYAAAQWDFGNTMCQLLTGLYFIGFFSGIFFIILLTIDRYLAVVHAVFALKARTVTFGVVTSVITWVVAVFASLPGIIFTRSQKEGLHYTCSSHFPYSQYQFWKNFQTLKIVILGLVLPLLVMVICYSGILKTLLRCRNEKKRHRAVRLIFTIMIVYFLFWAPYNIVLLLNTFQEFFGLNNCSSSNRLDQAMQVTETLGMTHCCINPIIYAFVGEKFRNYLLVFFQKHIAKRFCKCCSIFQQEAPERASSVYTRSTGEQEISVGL
# Rattus norvegicus [8] = experiment: Tmax in Sprague-Dawley rat at 3 mg/kg, po; assay type: ADME, organism-based; set-up: dose 3 mg/kg, route oral; conditions: in vivo
# [9] = Cmax in Sprague-Dawley rat at 3 mg/kg, po; assay type: ADME, organism-based; set-up: dose 3 mg/kg, route oral; conditions: in vivo
# [10] = target: C-X-C chemokine receptor type 4 (Homo sapiens) (UniProt P61073); experiment: Inhibition of human CXCR4 at 1 uM
# Sequence of C-X-C chemokine receptor type 4 (Homo sapiens) (P61073 whole entry): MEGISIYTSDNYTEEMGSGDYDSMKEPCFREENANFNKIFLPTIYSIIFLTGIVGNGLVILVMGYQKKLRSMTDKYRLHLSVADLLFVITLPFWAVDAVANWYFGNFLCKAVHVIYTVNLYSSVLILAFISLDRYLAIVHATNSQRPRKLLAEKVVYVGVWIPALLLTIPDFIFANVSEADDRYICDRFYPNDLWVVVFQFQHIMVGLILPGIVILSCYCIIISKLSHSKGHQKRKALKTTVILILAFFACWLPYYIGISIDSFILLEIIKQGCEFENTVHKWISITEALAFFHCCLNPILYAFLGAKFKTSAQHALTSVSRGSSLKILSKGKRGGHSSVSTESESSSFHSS
# [11] = target: T1, C-C chemokine receptor type 2; experiment: Activity at CCR2b by calcium flux based FLIPR assay in CHO cells; assay type: functional, cell-based
# Target sequence in this assay (P41597 whole entry): as the sequence (P41597 whole entry) above
# [12] = Half life in Sprague-Dawley rat at 1 mg/kg, iv; assay type: ADME, organism-based; set-up: dose 1 mg/kg, route intravenous; conditions: in vivo
# [13] = target: C-C chemokine receptor type 8 (Homo sapiens) (UniProt P51685); experiment: Inhibition of CCR8 at 1 uM
# Sequence of C-C chemokine receptor type 8 (Homo sapiens) (P51685 whole entry): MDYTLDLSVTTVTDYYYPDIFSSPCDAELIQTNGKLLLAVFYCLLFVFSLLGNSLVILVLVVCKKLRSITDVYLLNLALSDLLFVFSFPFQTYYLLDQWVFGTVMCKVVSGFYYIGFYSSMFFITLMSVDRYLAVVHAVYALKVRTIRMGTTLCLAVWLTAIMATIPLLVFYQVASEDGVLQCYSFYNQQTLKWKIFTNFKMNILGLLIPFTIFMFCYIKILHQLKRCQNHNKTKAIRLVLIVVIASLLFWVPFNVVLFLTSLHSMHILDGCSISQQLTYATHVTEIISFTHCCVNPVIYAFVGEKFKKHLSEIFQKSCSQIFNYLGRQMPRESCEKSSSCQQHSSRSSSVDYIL
# [14] = Clearance in Sprague-Dawley rat at 1 mg/kg, iv; assay type: ADME, organism-based; set-up: dose 1 mg/kg, route intravenous; conditions: in vivo
# [15] = target: T2, C-C chemokine receptor type 3 (Homo sapiens) (UniProt P51677); experiment: Inhibition of human CCR3 at 4 uM
# T2 sequence (whole entry): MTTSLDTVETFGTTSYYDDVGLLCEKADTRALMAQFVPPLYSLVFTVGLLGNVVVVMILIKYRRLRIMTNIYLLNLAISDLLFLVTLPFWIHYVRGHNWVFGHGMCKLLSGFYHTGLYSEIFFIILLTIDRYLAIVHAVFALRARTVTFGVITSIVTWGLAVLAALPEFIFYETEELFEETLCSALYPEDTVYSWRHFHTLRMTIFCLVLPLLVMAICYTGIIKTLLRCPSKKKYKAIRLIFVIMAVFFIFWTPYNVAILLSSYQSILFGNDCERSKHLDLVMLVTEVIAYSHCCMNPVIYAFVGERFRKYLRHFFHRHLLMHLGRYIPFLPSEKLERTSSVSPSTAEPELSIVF
# Rattus norvegicus [16] = experiment: AUC in Sprague-Dawley rat at 3 mg/kg, po; assay type: ADME, organism-based, Plasma; set-up: dose 3 mg/kg, route oral; conditions: in vivo
# [17] = target: T3, C-C chemokine receptor type 1 (Homo sapiens) (UniProt P32246); experiment: Inhibition of human CCR1 at 1 uM
# T3 sequence (whole entry): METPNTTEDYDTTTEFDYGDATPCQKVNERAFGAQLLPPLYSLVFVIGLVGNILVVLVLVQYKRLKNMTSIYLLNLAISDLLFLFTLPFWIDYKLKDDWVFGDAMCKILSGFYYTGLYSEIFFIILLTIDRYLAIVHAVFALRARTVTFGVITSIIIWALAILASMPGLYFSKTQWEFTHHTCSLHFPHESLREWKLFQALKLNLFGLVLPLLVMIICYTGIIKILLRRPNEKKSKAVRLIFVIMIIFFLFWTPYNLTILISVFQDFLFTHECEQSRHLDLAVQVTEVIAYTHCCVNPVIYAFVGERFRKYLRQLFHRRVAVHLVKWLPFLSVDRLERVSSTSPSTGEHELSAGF
# [18] = target: T1, C-C chemokine receptor type 2; experiment: Inhibition of [125I]MCP-1 binding to human CCR2b expressed in human monocyte cells at 1 uM; assay type: cell-based
# Outline: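 Competition binding on human monocytes (5 × 10⁴ cells) with ¹²⁵I-hMCP-1 (20–50 pM) in 50 mM HEPES, 5 mM MgCl₂, 1 mM CaCl₂, pH 7.4, for 60 min at room temperature. Stopped by filtration through filters presoaked in 0.1% polyethyleneimine, washed with 25 mM HEPES pH 7.5 plus 500 mM NaCl. Bound label read by scintillation counting. Mean of at least two separate experiments.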
# Target sequence in this assay (P41597 whole entry, looked up): as the sequence (P41597 whole entry) above
Structure (SMILES),IC50 [1],IC50 [2],also measured
O=C(NCc1cc(C(F)(F)F)cc(C(F)(F)F)c1)C(CCN1CCC2(C=Cc3ccccc32)CC1)NS(=O)(=O)C(F)(F)F (stereo not drawn),125 nM,–,–
CC(O)C(CCN1CC[C@@]2(C=Cc3ccccc32)[C@@H](C)C1)C(=O)NCc1cc(C(F)(F)F)cc(C(F)(F)F)c1 (stereo partly drawn),–,48 nM,–
COC(=O)C[C@H](CCN1CCC(c2ccccc2)CC1)C(=O)NCc1cc(C(F)(F)F)cc(C(F)(F)F)c1,–,–,inhibition [3]: 42%
O=C(NCc1cc(C(F)(F)F)cc(C(F)(F)F)c1)C(CCN1CCC2(C=Cc3ccccc32)CC1)C1CCCCC1 (stereo not drawn),160 nM,73 nM,–
C=CC[C@H](CCN1CCC2(C=Cc3ccccc32)CC1)C(=O)NCc1cc(C(F)(F)F)cc(C(F)(F)F)c1,193 nM,37 nM,–
C[C@H]1CN(CC[C@H](C(=O)NCc2cc(C(F)(F)F)cc(C(F)(F)F)c2)C2CC2)CC[C@@]12C=Cc1ccccc12,14 nM,4 nM,F (Rattus norvegicus [4]): 98%; AUC (Rattus norvegicus [5]): 4.17 µM·h; Vd [6]: 2.19 L/kg; inhibition [7]: 38%; Tmax (Rattus norvegicus [8]): 4.67 µM; Cmax [9]: 1580 nM; inhibition [10]: 8%; IC50 [11]: 4 nM; half-life [12]: 4.11 h; inhibition [13]: 9%; clearance [14]: 7.36 mL/min/kg; inhibition [15]: 3%; AUC (Rattus norvegicus [16]): 4.08 µM·h; inhibition [17]: -5%
NC(CCN1CCC2(C=Cc3ccccc32)CC1)C(=O)NCc1cc(C(F)(F)F)cc(C(F)(F)F)c1 (stereo not drawn),–,–,inhibition [3]: 33%
CCC[C@H](CCN1CCC(c2ccccc2)CC1)C(=O)NCc1cc(C(F)(F)F)cc(C(F)(F)F)c1,126 nM,42 nM,–
CC(O)C(CCN1CCC(c2ccc(F)cc2)CC1)C(=O)NCc1cc(C(F)(F)F)cc(C(F)(F)F)c1 (stereo not drawn),–,462 nM,–
O=CNC(CCN1CCC2(C=Cc3ccccc32)CC1)C(=O)NCc1cc(C(F)(F)F)cc(C(F)(F)F)c1 (stereo not drawn),–,–,inhibition [3]: 25%
CC[C@H]1CN(CC[C@H](C(=O)NCc2cc(C(F)(F)F)cc(C(F)(F)F)c2)c2ccc(F)cc2)CC[C@@]12C=Cc1ccccc12,437 nM,–,–
O=C(NCc1cc(C(F)(F)F)cc(C(F)(F)F)c1)C(CCN1CCC2(C=Cc3ccccc32)CC1)C1CC1 (stereo not drawn),69 nM,38 nM,–
CS(=O)(=O)NC(CCN1CCC2(C=Cc3ccccc32)CC1)C(=O)NCc1cc(C(F)(F)F)cc(C(F)(F)F)c1 (stereo not drawn),244 nM,–,–
O=C(CCCN1CCC2(C=Cc3ccccc32)CC1)NCc1cc(C(F)(F)F)cc(C(F)(F)F)c1,570 nM,–,inhibition [18]: 80%
CC(C)[C@@H](CCN1CCC2(C=Cc3ccccc32)CC1)C(=O)NCc1cc(C(F)(F)F)cc(C(F)(F)F)c1,349 nM,72 nM,–
O=C(NCc1cc(C(F)(F)F)cc(C(F)(F)F)c1)C(CCN1CCC2(C=Cc3ccccc32)CC1)Cc1ccccc1 (stereo not drawn),298 nM,232 nM,–
C=CC[C@H](CCN1CCC(c2ccccc2)CC1)C(=O)NCc1cc(C(F)(F)F)cc(C(F)(F)F)c1,642 nM,216 nM,–
O=C1NCC(C(=O)NC(CCN2CCC3(C=Cc4ccccc43)CC2)C(=O)NCc2cc(C(F)(F)F)cc(C(F)(F)F)c2)N1 (stereo not drawn),525 nM,–,–

Structure (SMILES),IC50 [1],IC50 [2],also measured
C[C@H]1CN(CC[C@H](C(=O)NCc2cc(C(F)(F)F)cc(C(F)(F)F)c2)c2ccc(F)cc2)CC[C@@]12C=Cc1ccccc12,67 nM,–,–
C[C@@H](CCN1CCC2(C=Cc3ccccc32)CC1)C(=O)NCc1cc(C(F)(F)F)cc(C(F)(F)F)c1,605 nM,86 nM,–
C[C@H]1CN(CC[C@@H](C(=O)NCc2cc(C(F)(F)F)cc(C(F)(F)F)c2)C2CC2)CC[C@@]12C=Cc1ccccc12,80 nM,13 nM,–
CC(=O)Nc1ncc(S(=O)(=O)NC(CCN2CCC3(C=Cc4ccccc43)CC2)C(=O)NCc2cc(C(F)(F)F)cc(C(F)(F)F)c2)s1 (stereo not drawn),–,–,inhibition [3]: 45%
C[C@H](CCN1CCC2(C=Cc3ccccc32)CC1)C(=O)NCc1cc(C(F)(F)F)cc(C(F)(F)F)c1,231 nM,37 nM,–
CC(=O)N1CCCC(C(CCN2CCC3(C=Cc4ccccc43)CC2)C(=O)NCc2cc(C(F)(F)F)cc(C(F)(F)F)c2)C1 (stereo not drawn),660 nM,80 nM,–
O=C(NCc1cc(C(F)(F)F)cc(C(F)(F)F)c1)[C@@H](CCN1CCC(c2ccccc2)CC1)C1CC1,285 nM,129 nM,–
C[C@H]1CN(CCCC(=O)NCc2cc(C(F)(F)F)cc(C(F)(F)F)c2)CC[C@@]12C=Cc1ccccc12,173 nM,93 nM,–
CS(=O)(=O)N1CCCC(C(CCN2CCC3(C=Cc4ccccc43)CC2)C(=O)NCc2cc(C(F)(F)F)cc(C(F)(F)F)c2)C1 (stereo not drawn),783 nM,–,inhibition [18]: 70%
O=C(NCc1cc(C(F)(F)F)cc(C(F)(F)F)c1)C(CCN1CCC2(C=Cc3ccccc32)CC1)NS(=O)(=O)c1ccccc1 (stereo not drawn),–,–,inhibition [3]: 7%
COC(=O)NC(CCN1CCC2(C=Cc3ccccc32)CC1)C(=O)NCc1cc(C(F)(F)F)cc(C(F)(F)F)c1 (stereo not drawn),805 nM,–,–
O=C(NCc1cc(C(F)(F)F)cc(C(F)(F)F)c1)C(CCN1CCC2(C=Cc3ccccc32)CC1)NS(=O)(=O)c1cccs1 (stereo not drawn),–,–,inhibition [3]: 20%
C[C@H]1CN(CC[C@H](C(=O)NCc2cc(C(F)(F)F)cc(C(F)(F)F)c2)C2CCC2)CC[C@@]12C=Cc1ccccc12,28 nM,12 nM,IC50 [11]: 11 nM
O=C(NCc1cc(C(F)(F)F)cc(C(F)(F)F)c1)[C@@H](CCN1CCC(c2ccc(F)cc2)CC1)C1CC1,280 nM,72 nM,–
COC(=O)C[C@@H](CCN1CCC(c2ccccc2)CC1)C(=O)NCc1cc(C(F)(F)F)cc(C(F)(F)F)c1,–,–,inhibition [3]: 38%
CC(C)[C@H](CCN1CCC2(C=Cc3ccccc32)CC1)C(=O)NCc1cc(C(F)(F)F)cc(C(F)(F)F)c1,204 nM,47 nM,–
C[C@H]1CN(CC[C@H](CC2CC2)C(=O)NCc2cc(C(F)(F)F)cc(C(F)(F)F)c2)CC[C@@]12C=Cc1ccccc12,25 nM,9 nM,IC50 [11]: 3 nM
O=C(NCc1cc(C(F)(F)F)cc(C(F)(F)F)c1)[C@@H](CCN1CCC2(C=Cc3ccccc32)CC1)C1CC1,98 nM,15 nM,–
